Measured values as given in ChEMBL document CHEMBL5712889, “Neuronal activity controls Bdnf expression via Polycomb de-repression and CREB/CBP/JMJD3 activation in mature neurons” (Nat Commun, 2016).
The source made the active and inactive calls.

Columns and labels:
Assay type in all cases: functional, cell-based
Hippocampal neurone [1] = assay: Anti-neuronal activity against hippocampal neuron in Wistar rat assessed as blocked recruitment of CBP by qPCR assay analysis
Outline: (§1)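 E18 Wistar rat hippocampal neurons were cultured 15 DIV and stimulated with 20 µM NMDA for 5 min, then the medium was replaced. Cells were crosslinked with 1% formaldehyde for 10 min at 37 °C and chromatin sonicated to 400–700 bp. 100 µg protein per overnight immunoprecipitation at 4 °C, with rabbit IgG as negative control. Promoter DNA was quantified by qPCR against unstimulated controls; n = independent cultures.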

Hippocampal neurone [2] = assay: Anti-neuronal activity against hippocampal neuron in Wistar rat assessed as blocked H3K27Me3 demethylation at promoters IV by qPCR assay analysis; outline: as §1
Hippocampal neurone [3] = assay: Anti-neuronal activity against hippocampal neuron in Wistar rat assessed as higher levels of H3K27Me3 at promoter II by qPCR assay analysis; outline: as §1
Hippocampal neurone [4] = assay: Anti-neuronal activity against hippocampal neuron in Wistar rat assessed as H3K27Ac promoters VI by qPCR assay analysis; outline: as §1
Hippocampal neurone [5] = assay: Anti-neuronal activity against hippocampal neuron in Wistar rat assessed as impaired recruitment of JMJD3 by qPCR assay analysis; outline: as §1
Hippocampal neurone [6] = assay: Anti-neuronal activity against hippocampal neuron in Wistar rat assessed as active CREB was found at the BDNF promoters by qPCR assay analysis; outline: as §1
Hippocampal neurone [7] = assay: Anti-neuronal activity against hippocampal neuron in Wistar rat assessed as blocked transcriptional activation of promoters II by qPCR assay analysis
Outline: (§2)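 Rat hippocampal cultures (15 DIV) were pretreated for 1 h with 10 µM SB203580 (p38 inhibitor), then given 20 µM NMDA for 5 min. Bdnf transcripts were measured by RT-qPCR 30 min after NMDA, using 0.5 µM primers and Gapdh, GusB and Pgk1 as reference genes. Samples were compared with non-stimulated controls; n = independent cultures.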

Hippocampal neurone [8] = assay: Anti-neuronal activity against hippocampal neuron in Wistar rat assessed as blocked transcriptional activation of promoters VI by qPCR assay analysis; outline: as §2
Hippocampal neurone [9] = assay: Anti-neuronal activity against hippocampal neuron in Wistar rat assessed as H3K27Ac promoters I by qPCR assay analysis; outline: as §1
Hippocampal neurone [10] = assay: Anti-neuronal activity against hippocampal neuron in Wistar rat assessed as blocked H3K27Me3 demethylation at promoters VI by qPCR assay analysis; outline: as §1
Hippocampal neurone [11] = assay: Anti-neuronal activity against hippocampal neuron in Wistar rat assessed as H89 blocked CREB phosphorylation at Serine 133 by western blot analysis

Measured: Activity

O=C(Nc1ccc(Cl)cc1)c1cc2ccccc2cc1O
not listed: Hippocampal neurone [11]
active: all other assays above

O=S(=O)(NCCNC/C=C/c1ccc(Br)cc1)c1cccc2cnccc12
active: Hippocampal neurone [11]
